PG9 binder: PG9 antibody binding by small molecule | TR-FRET gp120-PG9 antibody binding | inhibition, % at 6.7 µM | 0.43% of 360,000 active | AID 624416; in the data active = inhibition above about 8.5%
NR1D1 modulator: Rev-erb alpha (human) modulation | P20393 | Rev-erbα–FITC-DNA binding, fluorescence polarization, 90 min | activity, % at 10 µM | 0.79% of 370,000 active | AID 1259318;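 active = activity above about 14%, limit read from the data; passing the limit was not always enough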
Target sequence (P20393 whole entry, looked up): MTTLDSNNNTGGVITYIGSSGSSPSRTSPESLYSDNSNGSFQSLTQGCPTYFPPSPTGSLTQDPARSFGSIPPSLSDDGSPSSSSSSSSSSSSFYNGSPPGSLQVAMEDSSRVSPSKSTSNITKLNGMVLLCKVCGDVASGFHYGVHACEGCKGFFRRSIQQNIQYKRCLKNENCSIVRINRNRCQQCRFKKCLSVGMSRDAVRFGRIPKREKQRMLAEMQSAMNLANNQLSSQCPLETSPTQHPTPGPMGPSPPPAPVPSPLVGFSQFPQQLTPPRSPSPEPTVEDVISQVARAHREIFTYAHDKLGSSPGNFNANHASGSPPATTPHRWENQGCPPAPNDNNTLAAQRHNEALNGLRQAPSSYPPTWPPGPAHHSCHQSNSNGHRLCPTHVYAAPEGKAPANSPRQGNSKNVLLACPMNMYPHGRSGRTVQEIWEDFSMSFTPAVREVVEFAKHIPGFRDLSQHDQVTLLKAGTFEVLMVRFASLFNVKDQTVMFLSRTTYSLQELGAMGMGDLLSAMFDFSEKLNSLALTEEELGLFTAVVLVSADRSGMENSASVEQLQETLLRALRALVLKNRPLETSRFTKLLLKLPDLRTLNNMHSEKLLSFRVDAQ
MT1-MMP act inh: MT1-MMP (human) activation inhibition | P50281 | HT1080 RFP-PRO-GFP cells, GFP/RFP ratio fluorescence, overnight; percent of plate control window, DMSO zero | GFP/RFP ratio change, % at 20 µM | 0.061% of 360,000 active;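 active = GFP/RFP ratio change of at least 30% with cell ATP level not reduced by more than half and red fluorescence within 50% of control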
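Test system: HT1080 RFP-PRO-GFP cells; Benchmarks: DMSO and RFP-L50D-GFP cell wells; Timing: cells overnight before dosing, compound overnight, 37 °C, 5% CO2; Compound: one 20 µM compound dose with 1% DMSO; Read-out: GFP/RFP fluorescence ratio.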
NR2E3 ag-1: human photoreceptor-specific nuclear receptor agonism; CHO-S Gal4-NCOR/VP16-NR2E3 two-hybrid, luciferase; inhibition of corepressor binding, % at 3.98 µM; 0.35% of 360,000 active;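 active = inhibition above the mean of all tested compounds plus 3 SD, cut at about 70% in these data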;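 note: higher means lower luciferase signal from less NR2E3 corepressor binding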
SKN-1 block: C. elegans SKN-1 inhibition; C. elegans VP596 Pgst-4::GFP/RFP ratio, acrylamide-induced, 24 h; inhibition, % at 21.8 µM; 0.49% of 360,000 active; AID 624304;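 active = interference check ratio from 0.5 to 1.5 plus GFP to RFP signal ratio inhibition reaching or exceeding a fixed threshold, cut at about 30% in these data, passing the limit was not always enough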
NR2E3 ag-2: agonists of human nuclear receptor NR2E3. Q9Y5X4. GST-NR2E3/biotin-RetCOR TR-FRET, 1536-well. inhibition of corepressor binding, % at 4.78 µM. 0.12% of 320,000 active. AID 2300;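 active = percent inhibition above the cutoff of mean plus 3 SD of all tested compounds, set per screening campaign, cut at about 20% in these data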
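System: GST-NR2E3 and biotin-RetCOR proteins; probe or stimulus: 7 nM biotin-RetCOR; doses: compound at 4.8 µM, single dose; schedule: Compound–protein incubation for 5 h at 4 °C; detection: time-resolved FRET; read-out: percent inhibition; controls: biotin wells as high control, 0.6% DMSO wells as low control; format: 1536-well plates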
Of the large screens only hits and unclear results are named; the others gave an inactive call. This is a sample that favours compounds with a hit; in the whole collection about 1.9% have one here.

N[C@H](C(=O)O)[C@H](O)c1ccc(O)c(O)c1	none (no result: PG9 binder, MT1-MMP act inh, NR2E3 ag-1, SKN-1 block, NR2E3 ag-2)
COC(=O)[C@]12C[C@H](CC(=O)NCCC(C)C)C(=O)N(CCC3=CCCCC3)C1=C[C@H](COCc1ccccc1)O[C@@H]2C	none (no result: MT1-MMP act inh, NR2E3 ag-1, SKN-1 block, NR2E3 ag-2)
CCNC(=O)CCC/C=C\C[C@@H]1[C@@H](/C=C/[C@@H](O)CCc2ccccc2)[C@H](O)C[C@@H]1O	none (no result: PG9 binder, MT1-MMP act inh, NR2E3 ag-1, SKN-1 block, NR2E3 ag-2)
CCCC1(C(=O)OCC)NC(c2ccc(N(C)C)cc2)C2C(=O)N(c3ccc(OCC)cc3)C(=O)C21 (stereo not given)	none
Clc1ccc2oc(SCc3cccnc3)nc2c1	SKN-1 block 41.3
Cc1cc(N2CCN(C(=O)OC(C)(C)C)C[C@@H]2C)ccc1Br	none (no result: MT1-MMP act inh, NR2E3 ag-1, SKN-1 block, NR2E3 ag-2)
COc1ccc(C(=O)Nc2cccc(OC)c2)cc1	none
NC(=O)c1cc(N)ccc1N1CCCC1	SKN-1 block 60
Cc1ccc(-c2csc(-c3ccncc3)n2)cc1	SKN-1 block 41
Cn1c(=O)n(C)c2cc(/C=C(/C#N)C(=O)NCc3ccco3)ccc21	SKN-1 block 97
C(=C\c1nc(-c2ccccc2)no1)/c1ccccc1	none
COC(=O)[C@H](N[C@H](/C=C/c1ccccc1)[C@@H](O)Cc1ccccc1)c1ccccc1	none (no result: MT1-MMP act inh, NR2E3 ag-1, SKN-1 block, NR2E3 ag-2)
Cc1cccc(N/C=C/C(=O)c2cccs2)c1C	SKN-1 block 44.2
O=C(Nc1ccc(Cl)c(Cl)c1)c1ccccc1	SKN-1 block 43
COc1ccc(C2/C=C\CN(C(=O)Nc3ccc(C(F)(F)F)cc3)CC(=O)N2Cc2ccc(F)cc2)cc1 (stereo not given)	NR2E3 ag-1 82 (no result: PG9 binder, NR1D1 modulator)
COC(=O)[C@]12C[C@H](CC(=O)N3CCN(C(=O)C4CC4)CC3)C(=O)N(Cc3ccccc3)C1=C[C@H](C(C)(C)C)O[C@@H]2C	none (no result: MT1-MMP act inh, NR2E3 ag-1, SKN-1 block, NR2E3 ag-2)
COC(=O)c1nn(-c2ccc(-c3ccccc3)cc2)cc1O	NR2E3 ag-1 78
Clc1ccc(SCc2cc(-c3ccc(Cl)cc3)on2)cc1	SKN-1 block 52.6
C[C@H]1COc2cc(NCCO)ccc2S(=O)(=O)N1	none (no result: MT1-MMP act inh, NR2E3 ag-1, SKN-1 block, NR2E3 ag-2)
N#Cc1ccc(Cn2ccc3ccc(-c4ccc5ccn(Cc6ccccc6)c5c4)cc32)cc1	none (no result: PG9 binder, MT1-MMP act inh, NR2E3 ag-1, SKN-1 block, NR2E3 ag-2)
CN1CCN(c2ccc(-c3ccc4ccccc4n3)cc2)CC1	NR2E3 ag-1 87 (no result: NR2E3 ag-2)
O=C(O)CCC(=O)Nc1ccc(N=Nc2ccccc2)cc1	none (no result: PG9 binder, NR1D1 modulator, NR2E3 ag-2)
Clc1ccc2oc(-c3cccnc3)nc2c1	SKN-1 block 49.6
O=C(Nc1ccc([N+](=O)[O-])cc1)c1ccccc1	SKN-1 block 37
C=CCn1c(C)cc(C(=O)COC(=O)c2ccc(N)c([N+](=O)[O-])c2)c1C	none
CCc1nnc(NC(=O)CC(C)c2ccccc2)s1 (stereo not given)	SKN-1 block 36
CN(C)c1ccc(N=Nc2ccc(C(=O)O)cc2)cc1	SKN-1 block 41
C/C(CC(=O)Nc1ccc(OCc2ccccc2)cc1)=N\NC(=O)C(=O)Nc1ccc(C)c(Cl)c1	SKN-1 block 38.2
O=S(=O)(c1ccccc1)N1CCC(n2nnc3cc(F)ccc32)CC1	none
COC(=O)[C@]12C[C@H](CC(=O)N3CCN(C(=O)c4ccco4)CC3)C(=O)N(Cc3ccccc3)C1=C[C@H](C(C)(C)C)O[C@@H]2C	none (no result: MT1-MMP act inh, NR2E3 ag-1, SKN-1 block, NR2E3 ag-2)
O=c1c2ccccc2oc2ccc(-c3ccc4[nH]ccc4c3)cc12	SKN-1 block 62
COc1cccc(-c2noc(-c3ccoc3C)n2)c1	SKN-1 block 56
CCc1nc(NCCC(C)C)c(C#N)c2c1CCCC2	SKN-1 block 43
CO[C@H]1C[C@H](O[C@H]2[C@H](C)[C@@H](OC3O[C@H](C)C[C@H](N(C)C)[C@H]3OC(C)=O)[C@@H](C)C[C@]3(CO3)C(=O)[C@H](C)[C@@H](OC(C)=O)[C@@H](C)[C@@H](C)OC(=O)[C@@H]2C)O[C@@H](C)[C@@H]1OC(C)=O (stereo not given in full)	none (no result: PG9 binder, MT1-MMP act inh, NR2E3 ag-1, SKN-1 block, NR2E3 ag-2)
Cc1sc2nc3c4ccccc4c(NCc4ccco4)nn3c(=O)c2c1C	none
CN(C)c1ccc(C(=O)/C=C/c2ccccc2)cc1	SKN-1 block 43
Cc1cc(Cn2nnc(-c3ccc(Br)cc3)n2)cc(C)c1O	none
Clc1ccccc1/C=C/c1ccnc2ccccc12	SKN-1 block 35.3
O=C(N[C@H](C(=O)N1CCC[C@H]1C(=O)NC1CCCC1)C1CCCCC1)C1CCCC1	none (no result: MT1-MMP act inh, NR2E3 ag-1, SKN-1 block, NR2E3 ag-2)
C[C@H](NC(=O)c1[nH]cnc1C(=O)Nc1ccc(Cl)cc1)C(=O)OC(C)(C)C	SKN-1 block 36 (no result: PG9 binder, NR1D1 modulator)
NC(=S)N=Nc1c(O)[nH]c2ccccc12	none
CCOC(=O)[C@]12CCCCC/C=C\1N(Cc1ccc(OC)cc1)C(=O)[C@H]2CC(=O)NCCc1ccccc1OC	none (no result: PG9 binder, MT1-MMP act inh, NR2E3 ag-1, SKN-1 block, NR2E3 ag-2)
Cc1cc2cc(CNC(=O)CCC(=O)O)ccc2n1C	SKN-1 block 38
COc1ccc(-c2cc(C(=O)Nc3sc4c(c3C#N)CCCC4)c3ccccc3n2)cc1	none
Fc1ccc(-c2nc3ccc(Br)cn3c2Cc2ccccc2C(F)(F)F)cc1	SKN-1 block 51 (no result: NR2E3 ag-2)
O=C(Nc1ccc(Cl)c(Cl)c1)Nc1ccon1	SKN-1 block 46
COC(=O)c1ccc(COc2ccc(/C=N/N3CCN(C)CC3)cc2)cc1	none
CC(=O)NCCc1cc2cc(C)c(C)cc2[nH]c1=O	SKN-1 block 32
Cc1ccc(CN2CCCCC(NC(=O)Nc3ccccc3F)C2=O)cc1 (stereo not given)	none (no result: PG9 binder, MT1-MMP act inh, NR2E3 ag-1, SKN-1 block, NR2E3 ag-2)
CCOC(=O)C(CNc1ccc(OCc2ccccc2)cc1)NC(=O)c1ccccc1 (stereo not given)	none (no result: MT1-MMP act inh, NR2E3 ag-1, SKN-1 block, NR2E3 ag-2)
O=C(C1CCCN1S(=O)(=O)c1ccc(Br)s1)N1CCc2ccccc2C1 (stereo not given)	none (no result: PG9 binder, MT1-MMP act inh, NR2E3 ag-1, SKN-1 block, NR2E3 ag-2)
CCC(C)C(=O)O[C@H]1C[C@H](O)C=C2C=C[C@H](C)[C@H](CC[C@@H](O)C[C@@H](O)CC(=O)O)C21 (stereo not given in full)	none (no result: PG9 binder, MT1-MMP act inh, NR2E3 ag-1, SKN-1 block, NR2E3 ag-2)
COc1ccc2c(c1)[C@@H](NC(=O)c1ccncc1)[C@H](C)[C@H]2c1ccccc1	none (no result: MT1-MMP act inh, NR2E3 ag-1, SKN-1 block, NR2E3 ag-2)
C[C@@H]1CN([C@H](C)CO)C(=O)CCCn2cc(nn2)CO[C@H]1CN(C)C(=O)Oc1ccccc1	none (no result: MT1-MMP act inh, NR2E3 ag-1, SKN-1 block, NR2E3 ag-2)
O=C(Nc1csc(Cl)c1)c1ccccc1	SKN-1 block 42
COCc1cc(N2CCNC[C@H]2C)ccc1N1CCN(Cc2ccccc2)[C@@H](C)C1	none (no result: MT1-MMP act inh, NR2E3 ag-1, SKN-1 block, NR2E3 ag-2)
CCOc1ccc(-n2c(SCc3cccc4ccccc34)nnc2-c2ccc(C)cc2)cc1	none (no result: PG9 binder, MT1-MMP act inh, NR2E3 ag-1, SKN-1 block, NR2E3 ag-2)
C=CCN1C(=O)C(=O)N(Cc2nc3ccccc3s2)C1=O	SKN-1 block 48
Cc1ccc(NC(=O)COc2ccc(Br)cc2CO)cc1S(=O)(=O)N1CCOCC1	SKN-1 block 41 (no result: NR2E3 ag-2)
COc1ccc(-c2cc(C3CCN(c4ccc(C(C)=O)cc4[N+](=O)[O-])CC3)[nH]n2)cc1	NR2E3 ag-1 72.8
CN1CCN(/N=C/c2ccc(OCc3ccccc3)cc2)CC1	SKN-1 block 50
CCOCCOC(=O)c1[nH]c2c(c1C)C(=O)CC(c1ccccc1)C2 (stereo not given)	none
Nc1ccc(CSc2ccc(Cl)cc2)c(Cl)c1	SKN-1 block 45.1 (no result: NR2E3 ag-2)
O=c1/c(=C\c2ccc(F)cc2)sc2n1CCCN=2	SKN-1 block 39
Cc1cc(=O)[nH]c(SCC(=O)Nc2ccc(F)cc2)c1C#N	none
O=S1(=O)c2c(cccc2N2CC[C@@H](O)C2)OCCCN1C1CC1	none (no result: PG9 binder, MT1-MMP act inh, NR2E3 ag-1, SKN-1 block, NR2E3 ag-2)

Bioassay records deposited in PubChem BioAssay by several laboratories.
